The subject of data set [1] is Mast/stem cell growth factor receptor Kit (Homo sapiens), P10721 [V559D]. As to the kind of experiment: Inhibition of partial length human KIT V559D mutant expressed in Escherichia coli BL21 assessed as remaining activity at 1 uM after 1 hr by KINOMEscan method. The gist of the method:
(§1)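 Active-site-dependent competition binding screen run by an outside provider across a 468-kinase panel (403 nonmutated, 65 mutated kinases).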

Data set [2] has as its system Rattus norvegicus. Description: Inhibition of myocardial hypertrophy in po dosed spontaneous hypertensive WKY rat model assessed as restoration of cardiomyocyte disarrangement to normal phenomena administered for 4 continuous weeks by Hematoxylin and eosin staining-based light microscopic method. It counts as functional, organism-based. The gist of the method:
(§2)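 Spontaneously hypertensive rats randomized into 3 groups given oral 0, 10 or 20 mg/kg/day for 4 continuous weeks; normotensive Wistar-Kyoto rats as reference; n = 6 per group. After sacrifice, left ventricles were collected to measure mass at diastole and systole; heart sections stained with hematoxylin and eosin for cardiomyocyte arrangement.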

For data set [3], the system named is Rattus norvegicus. Description: AUC (0 to infinity) in Sprague-Dawley rat at 10 mg/kg, po by HPLC/MS analysis. The note with it: in vivo. It counts as ADME, organism-based. Set-up: dose 10 mg/kg, time infinity, route oral. The gist of the method:
(§3)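 Sprague-Dawley rats given a single oral dose of 10 mg/kg; plasma exposure (AUC), half-life and oral bioavailability derived.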

The species entered for data set [4] is Rattus norvegicus. Description: Inhibition of ZAK in Ang-2-induced rat H9c2 cells assessed as decrease in p38 phosphorylation by Western blot analysis.
In data set [5] the test system is Serine/threonine-protein kinase B-raf (Homo sapiens), P15056 [V600E]. Description: Inhibition of partial length human BRAF V600E mutant expressed in HEK293 cells assessed as remaining activity at 1 uM after 1 hr by KINOMEscan method. Type of data set: cell-based. The gist of the method:
as §1

In data set [6] the target is Aurora kinase B (Homo sapiens, UniProt Q96GD4). Description: Inhibition of partial length human AURKB expressed in HEK293 cells assessed as remaining activity at 1 uM after 1 hr by KINOMEscan method. It counts as cell-based. The gist of the method: as §1
Sequence of Aurora kinase B (Q96GD4 whole entry): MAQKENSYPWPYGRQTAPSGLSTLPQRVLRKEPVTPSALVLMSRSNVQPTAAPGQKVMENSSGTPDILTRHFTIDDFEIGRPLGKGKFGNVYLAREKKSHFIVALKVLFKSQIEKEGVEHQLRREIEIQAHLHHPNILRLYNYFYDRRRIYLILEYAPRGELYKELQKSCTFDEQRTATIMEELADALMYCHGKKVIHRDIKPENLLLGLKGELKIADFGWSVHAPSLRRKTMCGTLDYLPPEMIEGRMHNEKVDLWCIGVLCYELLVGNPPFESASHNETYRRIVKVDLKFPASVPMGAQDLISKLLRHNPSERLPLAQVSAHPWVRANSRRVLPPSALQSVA
Data set [7] is filed under the species Rattus norvegicus. As to the kind of experiment: Inhibition of ZAK in Ang-2-induced rat H9c2 cells assessed as decrease in JNK phosphorylation by Western blot analysis.
Data set [8] deals with Rattus norvegicus. Description: Inhibition of myocardial hypertrophy in po dosed spontaneous hypertensive WKY rat model assessed as decrease in left ventricular mass at systole administered for 4 continuous weeks. Type of data set: functional, organism-based. The essentials:
as §2

Data set [9] concerns the target T1, Tyrosine-protein kinase Srms (Homo sapiens, UniProt Q9H3Y6). Description: Binding affinity to partial length human SRMS expressed in HEK293 cells by active-site-dependent competition assay. Type of data set: cell-based. The gist of the method:
(§4)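 Active-site-dependent competition binding (KINOMEscan) run by an outside service across a panel of 468 kinases (403 nonmutated, 65 mutated); reported as binding constant Kd.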

For data set [10], the system named is Rattus norvegicus. Description: Inhibition of myocardial hypertrophy in po dosed spontaneous hypertensive WKY rat model assessed as decrease in p38 phosphorylation administered for 4 continuous weeks by Western blot method. It counts as functional, organism-based. The gist of the method:
(§5)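 Spontaneously hypertensive rats given oral 0, 10 or 20 mg/kg/day for 4 continuous weeks alongside normotensive Wistar-Kyoto controls; left ventricles harvested after sacrifice for Western blot analysis.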

For data set [11], the target named is Serine/threonine-protein kinase SIK1 (Homo sapiens, UniProt P57059). As to the kind of experiment: Binding affinity to partial length human SIK expressed in Escherichia coli BL21 by active-site-dependent competition assay. The gist of the method:
as §4

Data set [12] deals with T2, Mitogen-activated protein kinase kinase kinase 20 (Homo sapiens, UniProt Q9NYL2). As to the kind of experiment: Inhibition of N-terminal GST-tagged recombinant human full-length ZAK expressed in baculovirus infected Sf9 insect cells using MBP as substrate after 30 mins by ADP-Glo assay. The gist of the method:
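ZAK activity by ADP-Glo luminescence with MBP as substrate, ATP and serially diluted compound. Reaction started by adding ATP and run 30 min at room temperature. ADP-Glo reagent was added to stop it (40 min), then detection reagent for 30 min before reading luminescence. Curves fitted; each experiment repeated at least 3 times.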
Target sequence in this assay (Q9NYL2 whole entry): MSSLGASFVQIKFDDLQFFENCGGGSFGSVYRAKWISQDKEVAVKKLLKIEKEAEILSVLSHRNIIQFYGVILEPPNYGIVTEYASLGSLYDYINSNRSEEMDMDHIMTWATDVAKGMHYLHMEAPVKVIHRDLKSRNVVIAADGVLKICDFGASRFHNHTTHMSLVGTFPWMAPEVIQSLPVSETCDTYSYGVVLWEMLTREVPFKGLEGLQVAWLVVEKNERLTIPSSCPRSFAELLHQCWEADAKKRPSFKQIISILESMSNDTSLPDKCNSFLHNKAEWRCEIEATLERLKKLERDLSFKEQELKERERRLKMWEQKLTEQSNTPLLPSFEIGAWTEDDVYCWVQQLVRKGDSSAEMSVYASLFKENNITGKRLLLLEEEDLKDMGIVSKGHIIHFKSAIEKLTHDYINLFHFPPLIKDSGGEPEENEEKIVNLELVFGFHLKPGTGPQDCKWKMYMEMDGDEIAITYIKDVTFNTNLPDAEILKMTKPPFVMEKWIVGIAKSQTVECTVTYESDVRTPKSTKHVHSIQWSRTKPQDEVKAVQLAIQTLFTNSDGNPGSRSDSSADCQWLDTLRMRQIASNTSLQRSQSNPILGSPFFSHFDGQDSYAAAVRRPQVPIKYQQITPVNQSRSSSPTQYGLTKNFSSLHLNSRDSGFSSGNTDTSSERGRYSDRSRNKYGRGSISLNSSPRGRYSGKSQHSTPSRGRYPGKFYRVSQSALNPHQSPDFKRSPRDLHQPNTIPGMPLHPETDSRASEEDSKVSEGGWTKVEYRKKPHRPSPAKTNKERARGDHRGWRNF

The nature of data set [13]: Protein binding in mouse plasma at 1 uM after 4 hrs by equilibrium dialysis method. Particulars: read-out: PPB (converted). Type of data set: ADME, cell-free.
Data set [14] concerns Mast/stem cell growth factor receptor Kit (Homo sapiens), P10721 [L576P]. Description: Inhibition of partial length human KIT L576P mutant expressed in Escherichia coli BL21 assessed as remaining activity at 1 uM after 1 hr by KINOMEscan method. The gist of the method: as §1
Sequence of Mast/stem cell growth factor receptor Kit (Homo sapiens), P10721 [L576P] (P10721 whole entry L576P): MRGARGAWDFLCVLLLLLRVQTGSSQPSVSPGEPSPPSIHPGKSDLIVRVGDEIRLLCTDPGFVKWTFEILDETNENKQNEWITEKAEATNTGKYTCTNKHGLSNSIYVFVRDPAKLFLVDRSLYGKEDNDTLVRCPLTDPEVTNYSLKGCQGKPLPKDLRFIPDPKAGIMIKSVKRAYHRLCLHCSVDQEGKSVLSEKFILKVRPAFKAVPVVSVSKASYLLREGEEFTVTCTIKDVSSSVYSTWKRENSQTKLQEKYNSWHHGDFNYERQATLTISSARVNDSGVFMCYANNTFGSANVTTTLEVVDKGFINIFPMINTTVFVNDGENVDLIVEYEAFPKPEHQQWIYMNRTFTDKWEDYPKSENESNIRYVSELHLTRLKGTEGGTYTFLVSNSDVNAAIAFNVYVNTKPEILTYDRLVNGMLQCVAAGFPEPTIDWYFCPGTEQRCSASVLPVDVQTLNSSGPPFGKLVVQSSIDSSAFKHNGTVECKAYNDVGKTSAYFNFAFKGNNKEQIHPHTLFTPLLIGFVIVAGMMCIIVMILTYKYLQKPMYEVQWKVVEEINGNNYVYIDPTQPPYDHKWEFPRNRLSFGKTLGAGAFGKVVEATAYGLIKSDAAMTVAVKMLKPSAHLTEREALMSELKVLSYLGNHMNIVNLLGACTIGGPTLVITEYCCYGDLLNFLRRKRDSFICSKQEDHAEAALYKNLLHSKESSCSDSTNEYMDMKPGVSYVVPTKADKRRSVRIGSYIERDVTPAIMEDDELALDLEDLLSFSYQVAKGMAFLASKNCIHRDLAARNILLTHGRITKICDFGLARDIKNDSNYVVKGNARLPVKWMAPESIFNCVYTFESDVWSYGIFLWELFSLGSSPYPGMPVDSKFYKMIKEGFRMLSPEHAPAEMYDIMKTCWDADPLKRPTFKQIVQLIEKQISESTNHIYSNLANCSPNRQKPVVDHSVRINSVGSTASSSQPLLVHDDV
Data set [15] can be described thus: Half life in Sprague-Dawley rat at 10 mg/kg, po by HPLC/MS analysis. Type of data set: ADME, organism-based. Particulars: in vivo. The essentials: as §3
Data set [16] has as its target T1, Tyrosine-protein kinase Srms. As to the kind of experiment: Inhibition of partial length human SRMS expressed in HEK293 cells assessed as remaining activity at 1 uM after 1 hr by KINOMEscan method. Type of data set: cell-based. The gist of the method: as §1
In data set [17] the target is T2, Mitogen-activated protein kinase kinase kinase 20. Description: Binding affinity to partial length human ZAK expressed in Escherichia coli BL21 by active-site-dependent competition assay. The essentials:
as §4
Target sequence in this assay (Q9NYL2 whole entry): as the sequence (Q9NYL2 whole entry) above

In data set [18] the target is T3, Dual specificity mitogen-activated protein kinase kinase 5 (Homo sapiens, UniProt Q13163).
T3 sequence (Q13163 whole entry): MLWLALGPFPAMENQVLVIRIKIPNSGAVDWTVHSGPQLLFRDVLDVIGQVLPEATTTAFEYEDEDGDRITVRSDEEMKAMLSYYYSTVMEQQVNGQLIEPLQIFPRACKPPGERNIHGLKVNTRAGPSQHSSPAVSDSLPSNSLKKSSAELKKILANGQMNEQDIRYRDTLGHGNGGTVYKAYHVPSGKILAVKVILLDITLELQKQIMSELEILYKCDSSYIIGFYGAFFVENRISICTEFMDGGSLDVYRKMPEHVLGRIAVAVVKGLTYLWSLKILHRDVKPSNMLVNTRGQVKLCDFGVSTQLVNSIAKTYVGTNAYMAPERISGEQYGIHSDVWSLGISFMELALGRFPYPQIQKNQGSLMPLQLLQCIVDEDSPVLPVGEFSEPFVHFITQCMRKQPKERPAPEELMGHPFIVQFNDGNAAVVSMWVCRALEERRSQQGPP
Description: Binding affinity to partial length human MEK5 expressed in HEK293 cells by active-site-dependent competition assay. It counts as cell-based. The essentials: as §4

For data set [19], the target named is Mast/stem cell growth factor receptor Kit (Homo sapiens, UniProt P10721). As to the kind of experiment: Inhibition of partial length human KIT expressed in Escherichia coli BL21 assessed as remaining activity at 1 uM after 1 hr by KINOMEscan method. The gist of the method: as §1
Data set [20] deals with Rattus norvegicus. Description: Inhibition of myocardial hypertrophy in po dosed spontaneous hypertensive WKY rat model assessed as decrease in left ventricular mass at diastole administered for 4 continuous weeks. It counts as functional, organism-based. The essentials: as §2
The subject of data set [21] is Rattus norvegicus. Description: Inhibition of myocardial hypertrophy in po dosed spontaneous hypertensive WKY rat model assessed as downregulation of BNP levels administered for 4 continuous weeks by Western blot method. Type of data set: functional, organism-based. The essentials:
as §5

Data set [22] concerns the target Serine/threonine-protein kinase B-raf (Homo sapiens, UniProt P15056, V600E). As to the kind of experiment: Inhibition of partial length human BRAF V600E mutant expressed in HEK293 cells using Ser/Thr3 as substrate after 1 hr by FRET-based Z'-Lyte assay. The gist of the method:
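Z'-Lyte FRET assay with Ser/Thr3 peptide in kinase buffer; the final reaction held 0.002 ng B-Raf for wild type. Incubated 1 h at room temperature, then 1 h development to cleave nonphosphorylated peptide, then stop reagent. Controls: phosphopeptide for 100% phosphorylation, buffer instead of ATP for 100% inhibition, DMSO vehicle for 0% inhibition. Means of 3 independent experiments.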

Data set [23] concerns the target T2, Mitogen-activated protein kinase kinase kinase 20. Description: Inhibition of partial length human ZAK expressed in Escherichia coli BL21 assessed as remaining activity at 1 uM after 1 hr by KINOMEscan method. The essentials: as §1
Target sequence in this assay (Q9NYL2 2-800 limits assumed): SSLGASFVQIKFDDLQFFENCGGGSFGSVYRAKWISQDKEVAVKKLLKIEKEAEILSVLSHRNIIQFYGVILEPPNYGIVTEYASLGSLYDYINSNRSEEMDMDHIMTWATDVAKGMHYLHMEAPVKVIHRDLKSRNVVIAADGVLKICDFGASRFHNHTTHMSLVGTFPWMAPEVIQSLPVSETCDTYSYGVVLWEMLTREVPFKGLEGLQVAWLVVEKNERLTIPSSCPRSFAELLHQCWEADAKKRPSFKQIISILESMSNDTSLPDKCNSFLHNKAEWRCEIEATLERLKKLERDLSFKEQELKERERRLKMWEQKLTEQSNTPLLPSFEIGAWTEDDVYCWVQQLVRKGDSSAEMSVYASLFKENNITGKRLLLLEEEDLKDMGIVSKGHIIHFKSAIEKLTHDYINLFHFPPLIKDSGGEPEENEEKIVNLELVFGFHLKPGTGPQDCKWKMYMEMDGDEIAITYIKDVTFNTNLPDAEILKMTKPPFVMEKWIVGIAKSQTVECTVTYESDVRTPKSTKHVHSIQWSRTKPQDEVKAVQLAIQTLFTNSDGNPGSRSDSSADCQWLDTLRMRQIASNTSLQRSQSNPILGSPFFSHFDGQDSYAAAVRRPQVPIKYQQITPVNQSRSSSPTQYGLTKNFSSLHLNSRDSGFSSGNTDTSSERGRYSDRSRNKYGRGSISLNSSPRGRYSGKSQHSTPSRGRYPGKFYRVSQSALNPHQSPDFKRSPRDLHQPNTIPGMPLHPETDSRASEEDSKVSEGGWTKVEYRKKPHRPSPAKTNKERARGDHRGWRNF
Data set [24] is filed under the species Rattus norvegicus. As to the kind of experiment: Inhibition of ZAK in Ang-2-induced rat H9c2 cells assessed as downregulation of BNP levels by Western blot analysis.

T1 sequence (Q9H3Y6 whole entry): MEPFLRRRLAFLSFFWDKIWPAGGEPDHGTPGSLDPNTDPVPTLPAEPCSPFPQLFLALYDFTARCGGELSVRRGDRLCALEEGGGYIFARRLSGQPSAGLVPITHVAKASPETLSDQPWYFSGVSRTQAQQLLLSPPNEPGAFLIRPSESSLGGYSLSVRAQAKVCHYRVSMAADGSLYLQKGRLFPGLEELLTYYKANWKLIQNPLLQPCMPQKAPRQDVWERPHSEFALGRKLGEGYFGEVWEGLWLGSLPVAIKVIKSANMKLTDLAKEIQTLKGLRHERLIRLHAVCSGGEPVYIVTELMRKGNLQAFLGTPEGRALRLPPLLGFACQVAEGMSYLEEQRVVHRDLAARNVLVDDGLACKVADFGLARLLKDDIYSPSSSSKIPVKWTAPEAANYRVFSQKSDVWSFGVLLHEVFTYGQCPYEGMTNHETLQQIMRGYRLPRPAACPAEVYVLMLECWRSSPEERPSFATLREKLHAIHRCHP
Sequence of Serine/threonine-protein kinase SIK1 (P57059 whole entry): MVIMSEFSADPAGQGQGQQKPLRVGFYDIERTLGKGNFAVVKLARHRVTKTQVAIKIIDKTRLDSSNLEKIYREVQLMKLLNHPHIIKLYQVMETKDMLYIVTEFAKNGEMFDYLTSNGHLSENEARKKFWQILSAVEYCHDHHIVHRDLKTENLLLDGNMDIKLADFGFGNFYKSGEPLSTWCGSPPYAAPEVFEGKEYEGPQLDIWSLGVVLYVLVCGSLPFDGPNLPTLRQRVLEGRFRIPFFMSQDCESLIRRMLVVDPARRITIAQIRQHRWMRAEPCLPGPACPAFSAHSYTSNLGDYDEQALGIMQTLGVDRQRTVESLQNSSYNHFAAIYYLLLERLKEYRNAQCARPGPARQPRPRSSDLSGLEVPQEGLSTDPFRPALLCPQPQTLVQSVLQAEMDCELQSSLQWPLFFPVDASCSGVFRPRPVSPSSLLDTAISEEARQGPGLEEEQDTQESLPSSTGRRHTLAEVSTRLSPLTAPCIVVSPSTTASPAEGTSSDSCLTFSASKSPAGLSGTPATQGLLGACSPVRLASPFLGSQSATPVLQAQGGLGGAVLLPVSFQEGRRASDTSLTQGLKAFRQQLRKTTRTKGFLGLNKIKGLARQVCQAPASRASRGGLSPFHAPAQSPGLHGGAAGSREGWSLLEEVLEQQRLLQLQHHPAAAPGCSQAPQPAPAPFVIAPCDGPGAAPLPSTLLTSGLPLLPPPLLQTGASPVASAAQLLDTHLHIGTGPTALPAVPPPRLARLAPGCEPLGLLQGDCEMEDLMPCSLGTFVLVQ
Sequence of Serine/threonine-protein kinase B-raf (Homo sapiens), P15056 [V600E] (P15056 whole entry V600E): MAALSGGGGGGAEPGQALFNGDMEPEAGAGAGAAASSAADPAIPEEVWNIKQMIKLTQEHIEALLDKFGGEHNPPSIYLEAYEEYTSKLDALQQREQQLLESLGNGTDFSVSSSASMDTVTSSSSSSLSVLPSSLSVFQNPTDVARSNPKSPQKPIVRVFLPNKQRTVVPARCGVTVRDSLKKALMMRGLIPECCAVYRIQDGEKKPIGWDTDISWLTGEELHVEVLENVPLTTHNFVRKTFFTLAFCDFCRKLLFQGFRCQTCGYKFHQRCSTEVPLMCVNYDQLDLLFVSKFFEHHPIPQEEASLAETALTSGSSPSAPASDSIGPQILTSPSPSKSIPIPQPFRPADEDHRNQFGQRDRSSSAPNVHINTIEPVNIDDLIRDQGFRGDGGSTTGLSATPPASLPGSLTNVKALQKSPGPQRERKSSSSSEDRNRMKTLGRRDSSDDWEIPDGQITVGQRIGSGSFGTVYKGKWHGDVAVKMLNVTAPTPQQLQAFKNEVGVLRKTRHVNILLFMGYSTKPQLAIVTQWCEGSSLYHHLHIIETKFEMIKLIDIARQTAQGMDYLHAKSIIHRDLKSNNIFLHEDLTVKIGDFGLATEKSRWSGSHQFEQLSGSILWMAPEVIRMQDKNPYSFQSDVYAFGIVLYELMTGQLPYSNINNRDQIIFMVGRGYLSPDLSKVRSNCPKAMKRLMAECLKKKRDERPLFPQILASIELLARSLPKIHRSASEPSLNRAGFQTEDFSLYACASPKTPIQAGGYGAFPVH
Sequence of Mast/stem cell growth factor receptor Kit (Homo sapiens), P10721 [V559D] (P10721 whole entry V559D): as the sequence (P10721 whole entry L576P) above, with V559D, P576L counted along it

Regarding `COc1n[nH]c2ncc(C#Cc3c(F)ccc(NS(=O)(=O)c4cccc(C#N)c4)c3F)cc12`, the Activity in [1] came out at 2.9%; in data set [5] it was 9.9%; in data set [6], 2.4%; in [14] it was 5.5%; in data set [16], 3.9%; in data set [19] it was 6.2%. Also, in data set [23], the Activity turned out to be 3%. Also, the inhibition entry in data set [2], in data set [4], in data set [7], in [8], in data set [10] and in [20] was “Dose-dependent effect” each time. Besides, the inhibition result in data set [21] and in [24] was “Dose-dependent effect” throughout. The AUC in data set [3] came to 253794 µg/L/h. For the same molecule, the Kd in [9] was found to be 64 nM; in data set [11] it was 45 nM; in data set [17], 2.7 nM; in [18], 88 nM. Further, the IC50 is 3.3 nM in data set [12] and greater than 10000 nM in [22]. Moreover, the fraction unbound at 4 h, 1 µM in [13] is 0.002. The molecule also showed a half-life in [15] of 34.6 h.

These data come from ChEMBL document CHEMBL4052661, “Structure Based Design of N-(3-((1H-Pyrazolo[3,4-b]pyridin-5-yl)ethynyl)benzenesulfonamides as Selective Leucine-Zipper and Sterile-α Motif Kinase (ZAK) Inhibitors” (J Med Chem, 2017).
